Measured values reported in ChEMBL document CHEMBL4428067, “Drug Discovery against Psoriasis: Identification of a New Potent FMS-like Tyrosine Kinase 3 (FLT3) Inhibitor, 1-(4-((1H-Pyrazolo[3,4-d]pyrimidin-4-yl)oxy)-3-fluorophenyl)-3-(5-(tert-butyl)isoxazol-3-yl)urea, That Showed Potent Activity in a Psoriatic Animal Model” (J Med Chem, 2016).
Active and inactive are the calls of the source. The calls are words filed in the database; no cut-off is given here.

Experiments:
[1] = species on record: Mus musculus; assay: Antipsoriatic activity in K14-VEGF transgenic mouse model of psoriasis assessed as reduction in focal parakeratinosis at 0.05% applied tropically over lesion for continuous 29 days by H and E staining method relative to vehicle control; type: functional, organism-based
Procedure, shortened: (§1)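 Homozygous K14-VEGF mice, 3–4 months old, with moderate to serious psoriasis; n=3 per group. Cream with 0.05% compound or vehicle cream smeared on lesions. Head and neck tissue sections taken after 29 days of treatment and HE-stained. Baker pathological score from 5 random fields, given as mean and SD. Epidermal thickness from 8 random fields, given as mean ± SEM.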

[2] = species on record: Mus musculus; assay: Antipsoriatic activity in K14-VEGF transgenic mouse model of psoriasis assessed as upper left quadrant DC cells expressing FLT3 and CD11c in psoriatic plaque lesion at 0.05% applied tropically over lesion for continuous 29 days by flow cytometric analysis (reference value: 9.62%); type: functional
[3] = species on record: Mus musculus; assay: Antipsoriatic activity in K14-VEGF transgenic mouse model of psoriasis assessed as reduction in Baker scores at 0.05% applied tropically over lesion for continuous 29 days by H and E staining method relative to vehicle control; type: functional, organism-based; procedure, shortened: as §1
[4] = species on record: Mus musculus; assay: Antipsoriatic activity in K14-VEGF transgenic mouse model of psoriasis assessed as lower left quadrant FLT3+/CD11c+/B220+ pDC cells in psoriatic plaque lesion at 0.05% applied tropically over lesion for continuous 29 days by flow cytometric analysis (reference value: 4.97%); type: functional
[5] = species on record: Mus musculus; assay: Antipsoriatic activity in K14-VEGF transgenic mouse model of psoriasis assessed as improvement of psoriatic symptoms at 0.05% applied tropically over lesion for continuous 21 days by macroscopic analysis relative to vehicle control; type: functional, organism-based
Procedure, shortened: (§2)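 Homozygous K14-VEGF mice, 3–4 months old, with moderate to serious psoriasis. Lesions smeared with cream with or without 0.05% compound for 3 weeks, then observed untreated for another 15 days. Head and neck photographed on days 0, 21 and 36 for macroscopic assessment.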

[6] = target: T1, Receptor-type tyrosine-protein kinase FLT3 (Mus musculus) (UniProt Q00342); assay: (§3) Inhibition of FLT3 in Balb/c mouse BMDCs assessed as suppression of FLT3L-induced mDC formation measured as lower left quadrant cells level treated on day 9 post 9 days of FLT3L-stimulation measured after 24 hrs by CD11c PerCP and I-A/I-E (MHC class II) FITC staining based flow cytometric analysis (reference value: 43.7%); design: scale not given: the % may be the effect or the level left
T1 sequence (whole entry): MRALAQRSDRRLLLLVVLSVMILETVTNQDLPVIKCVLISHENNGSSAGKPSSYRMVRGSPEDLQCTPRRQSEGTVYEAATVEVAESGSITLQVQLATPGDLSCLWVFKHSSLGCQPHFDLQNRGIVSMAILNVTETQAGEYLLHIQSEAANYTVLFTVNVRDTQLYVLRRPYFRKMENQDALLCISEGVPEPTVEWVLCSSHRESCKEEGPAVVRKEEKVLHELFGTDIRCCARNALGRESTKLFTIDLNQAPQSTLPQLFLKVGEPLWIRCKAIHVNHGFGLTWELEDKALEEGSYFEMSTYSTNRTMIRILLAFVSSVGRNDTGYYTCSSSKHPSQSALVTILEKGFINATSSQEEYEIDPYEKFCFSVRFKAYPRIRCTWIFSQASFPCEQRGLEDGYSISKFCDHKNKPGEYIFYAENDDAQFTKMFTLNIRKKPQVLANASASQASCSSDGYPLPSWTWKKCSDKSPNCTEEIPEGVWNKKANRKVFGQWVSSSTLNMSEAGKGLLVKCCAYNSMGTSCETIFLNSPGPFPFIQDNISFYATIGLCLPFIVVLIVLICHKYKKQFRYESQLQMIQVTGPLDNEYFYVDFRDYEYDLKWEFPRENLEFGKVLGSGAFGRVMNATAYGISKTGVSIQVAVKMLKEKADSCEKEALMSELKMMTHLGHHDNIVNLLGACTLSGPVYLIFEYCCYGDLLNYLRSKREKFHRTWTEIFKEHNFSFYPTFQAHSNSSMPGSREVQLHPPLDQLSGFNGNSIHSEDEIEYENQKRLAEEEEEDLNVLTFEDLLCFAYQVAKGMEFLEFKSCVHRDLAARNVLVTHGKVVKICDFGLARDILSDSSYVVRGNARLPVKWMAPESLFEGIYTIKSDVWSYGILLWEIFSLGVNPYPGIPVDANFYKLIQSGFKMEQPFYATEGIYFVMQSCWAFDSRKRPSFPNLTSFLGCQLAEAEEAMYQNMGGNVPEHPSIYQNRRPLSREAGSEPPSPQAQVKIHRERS
Procedure, shortened: (§4)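 BALB/c bone marrow cells were cultured at 1×10^6/ml with FLT3L in supplemented RPMI-1640 for 9 days. Compound in DMSO or 0.1% DMSO was added on day 9 for 24 h. Cells were stained for 30 min with CD11c PerCP plus B220 FITC (pDC: CD11c+ B220+) or MHC II FITC (mDC: CD11c+ MHC II+), then analysed by flow cytometry. Three independent experiments.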

[7] = species on record: Mus musculus; assay: Downregulation of IL17 expression in K14-VEGF transgenic mouse model of psoriasis at 0.05% applied tropically over lesion for 29 days by ELISA; type: functional, organism-based
Procedure, shortened: (§5)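 K14-VEGF mice were treated for 29 days with 0.05% cream or vehicle, n=3 each. At termination, blood was held at 4 °C for 12 h and then centrifuged. Plasma IFN-γ and IL-17 were measured by ELISA, mean ± SD.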

[8] = species on record: Mus musculus; assay: Antipsoriatic activity in K14-VEGF transgenic mouse model of psoriasis assessed as upper left quadrant FLT3+/CD11c+/B220+ pDC cells in psoriatic plaque lesion at 0.05% applied tropically over lesion for continuous 29 days by flow cytometric analysis (reference value: 58.4%); type: functional
[9] = species on record: Mus musculus; assay: Antipsoriatic activity in K14-VEGF transgenic mouse model of psoriasis assessed as decrease in CD31 expression in psoriatic lesion at 0.05% applied tropically over lesion for continuous 29 days by immunohistochemical analysis relative to vehicle control; type: functional; design: scale not given: the % may be the effect or the level left
Procedure, shortened: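 K14-VEGF mice were treated topically with 0.05% cream or vehicle for 29 days, n=3 per group. Ear skin was paraffin-embedded, cut into 4-µm sections and immunostained. Staining was quantified in 5 random fields, reported as mean ± SD.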

[10] = species on record: Mus musculus; assay: Antipsoriatic activity in K14-VEGF transgenic mouse model of psoriasis assessed as recurrence of psoriatic symptoms at 0.05% applied tropically over lesion for continuous 21 days measured after 15 days of last dosage by macroscopic analysis relative to vehicle control; type: functional, organism-based; procedure, shortened: as §2
[11] = target: T1, Receptor-type tyrosine-protein kinase FLT3 (Mus musculus); assay: as §3, with “upper” for “lower”, “31.8%)” for “43.7%)”; design: scale not given: the % may be the effect or the level left; procedure, shortened: as §4
[12] = target: T1, Receptor-type tyrosine-protein kinase FLT3 (Mus musculus); assay: as §3, with “pDC” for “mDC”, “upper” for “lower”, “CD45R/B220” for “I-A/I-E (MHC class II)”, “45.8%)” for “43.7%)”; design: scale not given: the % may be the effect or the level left; procedure, shortened: as §4
[13] = species on record: Mus musculus; assay: Downregulation of IFN-gamma expression in K14-VEGF transgenic mouse model of psoriasis at 0.05% applied tropically over lesion for 29 days by ELISA; type: functional, organism-based; procedure, shortened: as §5
[14] = target: T1, Receptor-type tyrosine-protein kinase FLT3 (Mus musculus); assay: as §3, with “pDC” for “mDC”, “right” for “left”, “CD45R/B220” for “I-A/I-E (MHC class II)”, “2.8%)” for “43.7%)”; design: scale not given: the % may be the effect or the level left; procedure, shortened: as §4

Activity [6]: 54.7%
Activity [11]: 23.5%
Activity [12]: 40.3%
Activity [14]: 4.63%
SMILES: CC(C)(C)c1cc(NC(=O)Nc2ccc(Oc3ncnc4[nH]ncc34)c(F)c2)no1
Activity [1]: Active
Activity [2]: 3.22%
Activity [3]: Active
Activity [4]: 11%
Activity [5]: Active
Activity [7]: Active
Activity [8]: 79.4%
Activity [9]: 94%
Activity [10]: inactive
Activity [13]: Active
